# According to ChEMBL document CHEMBL2029235, “Bio-inspired synthesis and biological evaluation of a colchicine-related compound library” (Bioorg Med Chem Lett, 2012):
# Test system: HT-29
# Test: Cytotoxicity against human HT-29 cells
# Details: not given
row,SMILES,IC50 [µM]
1,COc1cc2c(c(OC)c1OC)-c1ccc(OC)c(=O)cc1[C@@H](NC(C)=O)CC2 [COLCHICINE],0.008

# Test system: HT-29
# Test: Cytotoxicity against human HT-29 cells after 96 hrs by MTT assay
# Format: functional, cell-based
# Details: HT-29, 96 h
# Method in brief: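 HT-29 cells in RPMI-1640 with 10% newborn calf serum, 37 °C, 5% CO2. Seeded at 5 × 10^3 cells/well and grown 24 h, then given fresh medium with graded compound concentrations for 96 h. MTT (5 mg/mL stock) added for 1–2 h at 37 °C. Formazan dissolved in DMSO and read at 570 nm; viability taken as absorbance fraction of untreated wells. Run in triplicate, mean ± SD.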
row,SMILES,IC50 [µM]
1,COc1cc2c3c(c1O)-c1c(cc(OC)c(OC)c1OC)CC[C@@H]3N(C)CC2=O,22.5
2,COc1cc2c(cc1O)[C@H](CCc1cc(OC)c(OC)c(OC)c1)N(C(=O)C(F)(F)F)CC2,> 50
3,COc1cc2c3c(c1O)-c1c(cc(OC)c(OC)c1OC)CC[C@@H]3N(S(C)(=O)=O)CC2,7.95
4,COc1cc2c3c(c1O)-c1c(cc(OC)c(OC)c1OC)CC[C@@H]3N(S(=O)(=O)C(F)(F)F)CC2,10.4
5,COc1cc2c3c(c1O)-c1c(cc(OC)c(OC)c1OC)CC[C@@H]3N(C(C)=O)CC2,13.3
6,COc1cc2c3c(c1O)-c1c(cc(OC)c(OC)c1OC)CC[C@@H]3N(C(=O)C(F)(F)F)CC2,6.45
7,COC1=C[C@@]23CCN(S(C)(=O)=O)[C@@H](CCc4cc(OC)c(OC)c(OC)c42)C3=CC1=O,> 50
8,COC1=C[C@@]23CCN(S(=O)(=O)C(F)(F)F)[C@@H](CCc4cc(OC)c(OC)c(OC)c42)C3=CC1=O,15.7
9,COC1=C[C@@]23CCN(S(=O)(=O)c4ccc(C)cc4)[C@@H](CCc4cc(OC)c(OC)c(OC)c42)C3=CC1=O,42.7
10,COC1=C[C@@]23CCN(C(C)=O)[C@@H](CCc4cc(OC)c(OC)c(OC)c42)C3=CC1=O,37.8
11,COC1=C[C@@]23CCN(C(=O)C(F)(F)F)[C@@H](CCc4cc(OC)c(OC)c(OC)c42)C3=CC1=O,> 50
12,COc1cc2c(cc1O)[C@@H]1CCc3cc(OC)c(OC)c(OC)c3[C@H]2CN1S(C)(=O)=O,11.6
13,COc1cc2c(cc1O)[C@@H]1CCc3cc(OC)c(OC)c(OC)c3[C@H]2CN1S(=O)(=O)c1ccc(C)cc1,10.8
14,COc1cc2c(cc1O)[C@@H]1CCc3cc(OC)c(OC)c(OC)c3[C@H]2CN1C(C)=O,> 50
15,COc1cc2c(cc1O)[C@@H]1CCc3cc(OC)c(OC)c(OC)c3[C@H]2CN1C(=O)C(F)(F)F,27.8
16,COc1cc2c(cc1OC(C)=O)[C@@H]1CCc3cc(OC)c(OC)c(OC)c3[C@H]2CN1C(=O)C(F)(F)F,40.8
17,COc1cc2c(c(OC)c1OC)[C@H]1CN(S(=O)(=O)c3ccc(C)cc3)[C@@H](CC2)C2=CC(=O)C(=O)C=C21,6.6
18,COc1cc2c(cc1O)[C@H]1CCc3cc(OC)c(OC)c(OC)c3[C@@H](C2)N1Cc1ccccc1,9.1
19,COc1cc2c(cc1OC(C)=O)[C@H]1CCc3cc(OC)c(OC)c(OC)c3[C@@H](C2)N1Cc1ccccc1,21.7
20,COc1cc2c(cc1OC)[C@H]1CCc3cc(OC)c(OC)c(OC)c3[C@@H](C2)N1C,> 50
21,COc1cc2c(cc1O)[C@H]1CCc3cc(OC)c(OC)c(OC)c3[C@@H](C2)N1C,> 50
22,COc1cc2c(cc1OC(C)=O)[C@H]1CCc3cc(OC)c(OC)c(OC)c3[C@@H](C2)N1C,43.5

row,SMILES,IC50 [µM]
1,COC1=CC2(C=C(OC)C1=O)CC[C@H]1c3c(cc(OC)c(O)c32)CCN1S(=O)(=O)C(F)(F)F,46.5
2,COC1=CC2(C=C(OC)C1=O)CC[C@H]1c3c(cc(OC)c(O)c32)CCN1C(C)=O,45.9
3,COC1=CC2(C=C(OC)C1=O)CC[C@H]1c3c(cc(OC)c(O)c32)CCN1C,> 50
4,COc1cc2c3c(c1O)-c1c(cc(OC)c(OC)c1OC)CC[C@@H]3N(S(=O)(=O)C(F)(F)F)CC2=O,1.16
5,COc1cc2c(c(OC)c1OC)-c1c(OC(C)=O)c(OC)cc3c1[C@H](CC2)N(C)CC3=O,27.2
6,COc1cc2c(c(OC)c1OC)-c1c(OC(=O)Oc3ccccc3)c(OC)cc3c1[C@H](CC2)N(C)CC3=O,30.8
7,COc1cc2c3c(c1O)-c1c(cc(OC)c(OC)c1OC)CC[C@@H]3N(S(C)(=O)=O)C(O)C2=O (some centres undefined),> 50
8,COc1cc2c3c(c1O)-c1c(cc(OC)c(OC)c1OC)CC[C@@H]3N(C(=O)C(F)(F)F)C=C2,0.684
9,COc1cc2c(c(OC)c1OC)-c1c(OC(C)=O)c(OC)cc3c1[C@H](CC2)N(C(=O)C(F)(F)F)C=C3,1.25
10,COc1cc2c(c(OC)c1OC)-c1c(OS(=O)(=O)C(F)(F)F)c(OC)cc3c1C(=CC2)N(S(=O)(=O)C(F)(F)F)C=C3,10.1
11,COc1cc2ccnc3c2c(c1O)-c1c(cc(OC)c(OC)c1OC)CC3,0.179
12,COc1cc2c(c(OC)c1OC)-c1c(OC(C)=O)c(OC)cc3ccnc(c13)CC2,0.189
13,COc1cc2c(c(OC)c1OC)-c1c(OC(=O)C3CCCCC3)c(OC)cc3ccnc(c13)CC2,0.99
14,COc1cc2c(c(OC)c1OC)-c1c(OC(=O)c3ccccc3)c(OC)cc3ccnc(c13)CC2,2.56
15,COC(=O)Oc1c(OC)cc2ccnc3c2c1-c1c(cc(OC)c(OC)c1OC)CC3,0.182
16,COc1cc2c(c(OC)c1OC)-c1c(OC(=O)OCC(Cl)(Cl)Cl)c(OC)cc3ccnc(c13)CC2,0.229
17,COc1cc2c(c(OC)c1OC)-c1c(OC(=O)Oc3ccccc3)c(OC)cc3ccnc(c13)CC2,0.132
18,COc1cc2c(c(OC)c1OC)-c1c(OC(=S)n3ccnc3)c(OC)cc3ccnc(c13)CC2,0.293
19,COc1cc2c(c(OC)c1OC)-c1c(OS(C)(=O)=O)c(OC)cc3ccnc(c13)CC2,24.4
20,COc1cc2c(c(OC)c1OC)-c1c(OS(=O)(=O)C(F)(F)F)c(OC)cc3ccnc(c13)CC2,24.6
21,COC1=CC2=C3c4c(c(OC)cc5ccnc(c45)CC2)O[C@]3(OC)C1=O,23.9
